# From PubChem
# Sampled rows, rich in hits. Any-hit rate of the full collection: about 0.7%.
# proCasp3 act: activates human procaspase-3; 330,000 compounds, 0.11% hits; recombinant procaspase-3 D3A, Ac-DEVD-pNA absorbance 405 nm; AID 463141; activation, % at 8.5 µM;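 active means activation above the mean of all tested compounds plus 3 SD, cut at about 21% in these data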;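 further: 0% = DMSO alone and 100% = DMSO wells spiked with extra 5 µM PC-3 D3A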
# Target sequence (P42574 whole entry D9A/D28A/D175A): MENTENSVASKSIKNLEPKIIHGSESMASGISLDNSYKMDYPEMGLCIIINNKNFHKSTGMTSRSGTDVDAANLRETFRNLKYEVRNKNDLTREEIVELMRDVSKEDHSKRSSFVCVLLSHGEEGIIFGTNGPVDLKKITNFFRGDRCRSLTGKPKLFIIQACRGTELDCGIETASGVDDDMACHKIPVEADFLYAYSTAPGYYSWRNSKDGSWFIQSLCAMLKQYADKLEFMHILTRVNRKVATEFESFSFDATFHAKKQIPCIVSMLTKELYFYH
#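 Assay system – Procaspase-3 D3A mutant, all three cleavage aspartates alanine · Controls – DMSO-only low control, 5 µM PC-3 D3A high control · Schedule – 1 h compound preincubation, 2 h substrate hydrolysis at 25 °C · Signal – 405 nm absorbance of p-nitroaniline, reads at 0 and 120 min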
# FXN GAA850 act: frataxin GAA850 promoter activation; activation, % at 6 µM; AID 540364; HEK293 lucGAA850 FXN promoter luciferase reporter, 24 h; percent of 10 µM SAHA response; 360,000 compounds, 0.56% hits;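 active means activation above the average of all compounds screened plus 3 SD, cutoff fixed separately per campaign, cut at about 7.5% in these data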;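 further: 0% = DMSO wells and 100% = 10 µM SAHA wells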
# procasp7 counter: counter-screen for procaspase-3 activators: activators of human procaspase-7; P55210; recombinant procaspase-7, Ac-DEVD-pNA absorbance 405 nm; D23A/D198A/D206A triple mutant, cannot self-cleave; scale: DMSO 0, 5 µM enzyme 100; activation, % at 8.5 µM; 330,000 compounds, 0.093% hits;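 active means percent activation above the screen-wide mean plus 3 SD, cut at about 25% in these data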
# Target sequence (P55210 whole entry D23A/D198A/D206A): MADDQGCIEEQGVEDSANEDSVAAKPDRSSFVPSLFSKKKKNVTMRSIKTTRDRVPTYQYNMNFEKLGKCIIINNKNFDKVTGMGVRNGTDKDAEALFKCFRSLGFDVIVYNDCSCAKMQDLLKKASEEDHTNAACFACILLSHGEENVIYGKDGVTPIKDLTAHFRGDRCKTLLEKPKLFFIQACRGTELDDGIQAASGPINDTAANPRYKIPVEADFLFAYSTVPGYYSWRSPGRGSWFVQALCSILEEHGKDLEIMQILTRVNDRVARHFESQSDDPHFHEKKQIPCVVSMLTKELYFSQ
#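 System: Uncleavable procaspase-7 mutant enzyme; Amount: 2 µM procaspase-7 mutant as dispensed; Schedule: 1 h compound preincubation, 2 h substrate cleavage, 25 °C; Measured by: 405 nm absorbance of p-nitroaniline; Evaluation: percent activation from buffer-corrected 0–120 min absorbance change; Control set: low DMSO alone, high DMSO plus 5 µM PC-7.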
# GAA30 FXN cntr: counter-screen for GAA850 frataxin promoter activators: GAA30 promoter activation. shares compounds with FXN GAA850 act. HEK293 lucGAA30 FXN promoter luciferase, 24 h; DMSO = 0%, 5 µM ipriflavone = 100%. activation, % at 6 µM. 1,900 compounds, 66% hits. AID 588350;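 active means mean activation above the mean of solvent-only control wells plus 3 SD, cut at about 22% in these data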;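 further: counterscreen of GAA850 promoter hits where activity marks nonselective or luminescence artifacts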
# FXN GAA850 conf: GAA850 FXN promoter activation confirmation | HEK293 lucGAA850 FXN promoter luciferase reporter, 24 h; 100% = activation by SAHA | activation, % at 6 µM | shares compounds with FXN GAA850 act | 1,900 compounds, 86% hits | AID 588351;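 active means mean activation above a set limit taken from the primary screen, cut at about 8% in these data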;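 further: 0% = DMSO wells and 100% = 10 µM SAHA wells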
# * = called active by the depositor; / = not tested or not shown.
SMILES,proCasp3 act,FXN GAA850 act,procasp7 counter,GAA30 FXN cntr,FXN GAA850 conf
NNc1ccc(Cl)c(C(=O)O)c1,-4.0,8.7*,1.1,81.4*,22.7*
COc1ccc(N(C(=O)c2cccnc2)S(=O)(=O)c2ccc3c4c(cccc24)C(=O)N3C)cc1,-6.4,-2.4,-12.0,/,/
COCCOC(=O)C1=C(C)NC(C)=C(C(=O)OCCOC)C1/C=C/c1ccccc1OC,-13.7,1.3,4.1,/,/
COc1ccc(NC(=O)Cc2nnc(SCC(=O)Nc3ccccc3)n2C)cc1,6.2,2.5,-3.0,/,/
COc1ccc(S(=O)(=O)N2CCCCCC2)cc1C(=O)N(C)CC(=O)Nc1cc(C)ccc1C,/,-0.3,/,/,/
O=C(N/N=C\c1ccco1)Nc1cccc(Cl)c1,-1.3,9.0*,0.3,102.6*,37.6*
CN(C(=O)CSc1nnc(C2CC2)n1-c1ccccc1)C1CCS(=O)(=O)C1 (stereo unspecified),14.9,1.4,16.1,/,/
CC(C)OC(=O)c1cccc(-c2ccc(C=O)o2)c1,-0.2,1.1,-0.7,/,/
COCCNc1nc(C)cc(-c2cc(C(=O)NCc3ccccc3)on2)n1,-3.4,2.4,3.2,/,/
CN1CCN(C(=O)c2ccc(-c3cccs3)s2)CC1,-7.1,1.4,2.2,/,/
CN1CCC(N(C)C(=S)Nc2ccc(F)cc2)CC1,-7.7,-0.1,-4.1,/,/
COC(=O)C1=C/C=C\CN(C(c2ccccc2)c2ccccc2)/C=C\1C(=O)OC,/,-1.1,/,/,/
CCOC(=O)[C@H]1[C@H]2COc3ccc(C)cc3[C@@H]2N2C(=O)[C@@H](C)NC(=O)[C@@]12C,5.7,-0.1,22.8,/,/
Cc1c(Cc2ccccc2)c(=O)oc2c(O)c(O)ccc12,/,4.1,/,/,/
CCN(CC)c1ccc(S(=O)(=O)N2CCCCC2)cc1NC(=O)CN1C(=O)NC2(CCCC2)C1=O,-3.4,9.0*,-0.3,20.9,10.4*
COC(=O)CCCC(=O)N1CCCC(C(=O)c2ccc(OC)cc2C)C1 (stereo unspecified),5.2,1.9,3.6,/,/
CCCN(CC(=O)Nc1ccccc1C)C(=O)C1CCN(S(=O)(=O)c2cccc(C(F)(F)F)c2)CC1,15.1,-3.8,2.0,/,/
CC1CC(CC(=O)NC(=S)Nc2ccccc2Cl)C(=O)O1 (stereo unspecified),4.8,0.3,5.2,/,/
Cc1c(S(=O)(=O)N(C)C2CCCCC2)c(=O)n(C)c(=O)n1C,-3.0,-1.5,11.9,/,/
CS(=O)(=O)c1ccc(C(=O)NCCN2C(=O)S/C(=C\c3cccnc3)C2=O)cc1[N+](=O)[O-],3.6,13.7*,6.1,148.2*,43.6*
c1csc(CSc2nc3ccccc3s2)c1,6.4,7.7*,3.1,121.6*,38.9*
O=[N+]([O-])c1ccc(Sc2nc3ccccc3o2)c([N+](=O)[O-])c1,-6.1,15.9*,-18.8,-24.9,46.0*
Cc1ccc(NC(=O)CN2C(=O)CSc3ccc(S(=O)(=O)N4CCCCC4)cc32)cc1,6.8,-3.2,-1.2,/,/
CN(c1ccccc1)c1ccc(/C=N/N2CCOCC2)cc1,-5.6,7.9*,-3.8,113.7*,36.4*
CN(Cc1ccccc1)C(=O)Cn1c(=O)c2cccn2c2cccnc21,9.4,-2.0,2.7,/,/
SMILES,proCasp3 act,FXN GAA850 act,procasp7 counter,GAA30 FXN cntr,FXN GAA850 conf
Cc1ccc2c(C)c(C(=O)N(C)Cc3nccn3C)oc2c1C,6.6,0.8,6.5,/,/
CC(C)(C)n1nnnc1C(c1ccc(Cl)cc1)N(Cc1cccnc1)Cc1ccco1 (stereo unspecified),2.6,-0.7,-8.4,/,/
O=C(Nc1cc2c(cc1Cl)OCCCO2)c1ccco1,2.4,0.2,0.5,/,/
CCn1c2ccccc2c2nc3cc(C(=O)O)ccc3nc21,/,11.9*,/,100.5*,27.1*
Cc1ccc(S(=O)(=O)N(CC(=O)N2CCCCCC2)c2ccccc2)cc1,1.8,-1.5,0.5,/,/
COc1ccc(CCNC(=O)CSc2ccc3ccccc3c2)cc1OC,-3.8,-0.8,-7.7,/,/
Cc1cc(C)cc(NC(=O)CSc2nc3ccccc3nc2N2CCCCC2)c1,-2.3,-0.6,3.9,/,/
Cn1c(CC(=O)Nc2ccc(F)cc2)nnc1SCC(=O)Nc1nncs1,-4.7,-0.9,12.5,/,/
COCCNc1oc(/C=C/c2ccccc2)nc1C#N,-2.5,4.7,3.5,/,/
COc1ccc(-c2cnc3c(-c4ccc(F)cc4)cnn3c2N)cc1,6.1,6.6,1.7,/,/
Cc1ccc(C(=O)Nc2nccc(-c3cccs3)n2)cc1,-9.5,3.3,-7.5,/,/
CC(C)N=c1scc(-c2cccs2)n1/N=C/c1ccc(O)c(O)c1O,-14.8,9.0*,-22.0,48.7*,22.6*
Cc1cc(-c2cc(C(=O)NCc3ccccc3)on2)nc(S(C)(=O)=O)n1,9.9,9.7*,7.1,50.4*,26.3*
CN=c1scc(-c2ccccc2F)n1/N=C/c1ccc(O)c(O)c1O,/,-1.5,/,/,/
COc1ccc(-c2cc(C(=O)NCC3CCCO3)c3cc(C)ccc3n2)cc1 (stereo unspecified),4.5,7.6*,7.3,67.6*,22.4*
O=C(c1ccc(OC2CCN(CCc3ccccc3)CC2)cc1)N1CCC(CO)CC1,7.5,-1.1,4.1,/,/
CSc1nc2cc(C)nn2c(-c2ccccc2)c1C#N,2.4,3.3,2.8,/,/
CCc1ccc(C(=O)Cn2ncc(Cl)c(Cl)c2=O)cc1,-11.3,8.5*,-7.6,15.0,14.6*
O=C(Cn1ncc(Cl)c(Cl)c1=O)N1CCOCC1,4.5,9.3*,-2.4,11.0,7.1
COc1ccc(N=c2oc3cc(O)ccc3cc2C(=O)NCC2CCCO2)c(OC)c1 (stereo unspecified),-11.2,9.7*,-15.5,5.4,17.8*
S=C(Nc1ccc2nsnc2c1)N1CCCC1,-7.0,8.3*,-5.0,29.5*,12.1*
COc1ccc(C2=NN(C(=O)COC(=O)c3ccc(S(C)(=O)=O)c([N+](=O)[O-])c3)C(c3ccco3)C2)cc1 (stereo unspecified),4.5,12.8*,-0.1,-29.6,18.8*
CN(C)S(=O)(=O)c1ccc(C(=O)OCc2nnc(-c3ccccc3)o2)cc1,-3.5,0.6,0.6,/,/
CCc1nc2ccc(C(=O)NCCC(C)C)cn2c1N(CC)CCOC,/,-0.3,/,/,/
COc1cnn(-c2ccc(Br)cc2)c(=O)c1SCc1ccccc1,-2.6,4.3,-3.9,/,/
SMILES,proCasp3 act,FXN GAA850 act,procasp7 counter,GAA30 FXN cntr,FXN GAA850 conf
CC1(C)CC[C@]2(CO)[C@@H](O)C[C@]3(C)C(=CCC4[C@@]5(C)CC[C@H](O)C(C)(C)C5CC[C@]43C)[C@@H]2C1 (stereo partly specified),4.7,/,-4.2,/,/
Cc1ccc(/C=N/Nc2cc(C)nc(NCc3ccccc3)n2)cc1,-7.8,0.4,-2.1,/,/
C(=N\Nc1nc2ccccc2[nH]1)/c1c[nH]c2ccccc12,9.3,9.8*,-2.2,128.8*,43.5*
O=C(N/N=C/C(Br)=C/c1ccccc1)c1cnccn1,7.0,8.9*,4.5,107.3*,39.4*
Cc1noc(C)c1CSc1nc2ccccc2s1,-4.2,4.0,-10.0,/,/
CC(C(=O)NCc1ccccn1)c1ccc([N+](=O)[O-])cc1 (stereo unspecified),0.4,-0.9,4.9,/,/
O=C(NCc1ccccn1)c1ccc(OC2CCN(Cc3cccs3)CC2)cc1,1.1,0.6,4.0,/,/
COc1ccccc1NS(=O)(=O)c1cccc(C(=O)NNC(=O)c2ccc(O)c(Cl)c2)c1,2.6,1.0,8.3,/,/
